Experimental data from article PMC10685179 (RSC Advances, 2023).
≈ marks a conversion by molar mass, not a printed value.

Columns and labels:
C. albicans KA205 [1] = assay: Agar well-diffusion, inhibition zone; type: cell-based, Candida albicans; conditions: for zone of inhibition at 10 µM: Candida albicans, KA205, read-out: Average diameter of inhibition zone (ZI)
In short: (§1)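 Clinical MDR isolates from complicated UTI patients. Suspensions were made in Tryptic Soya and Sabouraud broths from subcultures on Tryptic Soya and Sabouraud agar plates. Agar well diffusion followed CLSI guidelines, with test compounds applied at 10 μM in DMSO. Fosfomycin and fluconazole were positive controls and DMSO the negative control. Zone diameters were read in mm, in triplicate.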

E. coli KA780 [2] = assay: Broth microdilution MIC and MBC; type: cell-based; conditions: Escherichia coli; for MIC: KA780, 24 h; for MBC: KA780, read-out: MBC/MIC
E. faecalis KA247 [3] = assay: Agar well-diffusion, inhibition zone; type: cell-based, Enterococcus faecalis; conditions: for zone of inhibition at 10 µM: Enterococcus faecalis, KA247, read-out: Average diameter of inhibition zone (ZI)
In short: as §1

P. mirabilis KA320 [4] = assay: Agar well-diffusion, inhibition zone; type: cell-based, Proteus mirabilis; conditions: for zone of inhibition at 10 µM: Proteus mirabilis, KA320, read-out: Average diameter of inhibition zone (ZI)
In short: as §1

C. albicans KA205 [5] = assay: Broth microdilution MIC and MFC; type: cell-based; conditions: Candida albicans; for MIC: KA205, 24 h; for MFC: KA205, read-out: MFC/MIC
C. tropicalis KA205 [6] = assay: Broth microdilution MIC and MFC; type: cell-based; conditions: Candida tropicalis; for MIC: KA205, 24 h; for MFC: KA205, read-out: MFC/MIC
P. mirabilis KA320 [7] = assay: Broth microdilution MIC and MBC; type: cell-based; conditions: Proteus mirabilis; for MIC: KA320, 24 h; for MBC: KA320, read-out: MBC/MIC
E. coli KA780 [8] = assay: Agar well-diffusion, inhibition zone; type: cell-based, Escherichia coli; conditions: for zone of inhibition at 10 µM: Escherichia coli, KA780, read-out: Average diameter of inhibition zone (ZI)
In short: as §1

E. faecalis KA247 [9] = assay: Broth microdilution MIC and MBC; type: cell-based; conditions: Enterococcus faecalis, KA247, 24 h
S. aureus KA112 [10] = assay: Broth microdilution MIC and MBC; type: cell-based; conditions: Staphylococcus aureus; for MIC: KA112, 24 h; for MBC: KA112, read-out: MBC/MIC
C. tropicalis KA205 [11] = assay: Agar well-diffusion, inhibition zone; type: cell-based, Candida tropicalis; conditions: for zone of inhibition at 10 µM: Candida tropicalis, KA205, read-out: Average diameter of inhibition zone (ZI)
In short: as §1

fungal isolates [12] = assay: Broth microdilution MIC/MFC, fungal panel; type: cell-based
S. aureus KA112 [13] = assay: Agar well-diffusion, inhibition zone; type: cell-based, Staphylococcus aureus; conditions: for zone of inhibition at 10 µM: Staphylococcus aureus, KA112, read-out: Average diameter of inhibition zone (ZI)
In short: as §1

P. mirabilis KA320 [14] = assay: Checkerboard microdilution synergy with fosfomycin; type: cell-based, Proteus mirabilis
[15] = tested on: fosfomycin-resistant (FO-R) E. coli KA780; assay: SEM of outer membrane integrity; type: cell-based; conditions: at MIC, compared with DMSO
E. coli MurA enzyme = E. coli MurA enzyme (Escherichia coli, UniProt P0A749); assay: MurA enzyme inhibition assay; type: biochemical
[16] = Physical and chemical stability after gamma irradiation; type: physicochemical; conditions: gamma radiation 3.0 kGy to 20.0 kGy
In short: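 Compound powders in sterile tubes were irradiated by a 60Co source at 3.0, 5.0, 7.0, 10.0, 15.0 and 20.0 kGy, at a dose rate of 0.9 kGy h−1. Non-irradiated and irradiated samples were checked for physical and chemical changes by UV-VIS spectrophotometry at 560 nm.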

E. faecalis KA247 [17] = assay: Checkerboard microdilution synergy with fosfomycin; type: cell-based, Enterococcus faecalis
MDR microbial isolates = assay: Time-kill kinetics, whole panel; type: cell-based; conditions: all pathogenic isolates
In short: (§2)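 Untreated organisms served as controls. Bacteria were sampled at 0, 2, 4, 6, 8, 12, 18 and 24 h, and fungi at 0, 2, 4, 6, 8, 18, 24 and 48 h. Counts were made by plate count and plotted as log10 CFU mL−1 versus time.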

[18] = tested on: BNL: mouse normal liver cells; assay: SRB cytotoxicity assay on normal cells; type: cell-based
In short: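 Mouse normal liver BNL cells were grown in DMEM with 10% heat-inactivated FBS, penicillin and streptomycin, at 37 °C in 5% CO2. […] SRB assay: 10% TCA fixation at 4 °C for 1 h, 0.4% SRB for 10 min at room temperature, 1% acetic acid washes, 10 mM Tris solubilisation, absorbance at 540 nm. Mean of three, with SD.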

bacterial isolates = assay: Time-kill kinetics, bacterial isolates; type: cell-based; conditions: at MIC
In short: as §2

C. tropicalis KA205 [19] = assay: Checkerboard microdilution synergy with fluconazole; type: cell-based, Candida tropicalis
S. aureus KA112 [20] = assay: Checkerboard microdilution synergy with fosfomycin; type: cell-based, Staphylococcus aureus
E. coli KA780 [21] = assay: Checkerboard microdilution synergy with fosfomycin; type: cell-based, Escherichia coli
fungal isolates [22] = assay: Time-kill kinetics, fungal isolates; type: cell-based; conditions: at MIC
In short: as §2

[23] = 10 μM (DMSO), mean of three ± SEM

E. coli MurA enzyme, sequence (P0A749 whole entry): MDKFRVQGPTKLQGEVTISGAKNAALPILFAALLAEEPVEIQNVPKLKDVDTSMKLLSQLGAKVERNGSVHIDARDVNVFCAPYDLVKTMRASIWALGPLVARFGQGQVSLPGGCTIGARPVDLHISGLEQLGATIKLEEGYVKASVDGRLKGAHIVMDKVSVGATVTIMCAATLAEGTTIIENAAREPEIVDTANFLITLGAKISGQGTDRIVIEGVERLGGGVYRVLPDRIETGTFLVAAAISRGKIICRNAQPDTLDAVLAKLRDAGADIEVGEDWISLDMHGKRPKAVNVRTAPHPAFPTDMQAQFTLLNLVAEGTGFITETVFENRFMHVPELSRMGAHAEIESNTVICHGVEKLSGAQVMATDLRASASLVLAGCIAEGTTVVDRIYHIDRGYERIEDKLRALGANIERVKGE

CCOP(=O)(OCC)C(Nc1nc2c(-c3ccc([N+](=O)[O-])cc3)nn(-c3ccccc3)c2s1)c1ccc(Cl)cc1 (centres unmarked) [Compound 3, Diethyl((4-chlorophenyl)((3-(4-nitrophenyl)-1-phenyl-1H-pyrazolo[4,3-d]thiazol-5-yl)amino)methyl)phosphonate]
zone of inhibition at 10 µM (C. albicans KA205 [1]): 17 ± 0.88 mm
MIC (E. coli KA780 [2]): 1 µg/mL (≈ 1.67 µM)
MBC (E. coli KA780 [2]): 1 µg/mL (≈ 1.67 µM)
zone of inhibition at 10 µM (E. faecalis KA247 [3]): 18 ± 0.05 mm
zone of inhibition at 10 µM (P. mirabilis KA320 [4]): 17 ± 0.71 mm
MIC (C. albicans KA205 [5]): 1 µg/mL (≈ 1.67 µM)
MFC (C. albicans KA205 [5]): 1 µg/mL (≈ 1.67 µM)
MIC (C. tropicalis KA205 [6]): 1 µg/mL (≈ 1.67 µM)
MFC (C. tropicalis KA205 [6]): 0.5 µg/mL (≈ 0.836 µM)
MIC (P. mirabilis KA320 [7]): 2 µg/mL (≈ 3.34 µM)
MBC (P. mirabilis KA320 [7]): 1 µg/mL (≈ 1.67 µM)
zone of inhibition at 10 µM (E. coli KA780 [8]): 19 ± 0.14 mm
MIC (E. faecalis KA247 [9]): 2 µg/mL (≈ 3.34 µM)
MIC (S. aureus KA112 [10]): 1 µg/mL (≈ 1.67 µM)
MBC (S. aureus KA112 [10]): 2 µg/mL (≈ 3.34 µM)
zone of inhibition at 10 µM (C. tropicalis KA205 [11]): 17 ± 0.48 mm
MFC (fungal isolates [12]): 0.5 to 1 µg/mL (≈ 0.836 to 1.67 µM)
zone of inhibition at 10 µM (S. aureus KA112 [13]): 18 ± 0.31 mm

O=[N+]([O-])c1ccc(-c2nn(-c3ccccc3)c3sc(NC(c4ccccc4O)P(=O)(Oc4ccccc4)Oc4ccccc4)nc23)cc1 (centres unmarked) [Compound 5a, Diphenyl((2-hydroxyphenyl)((3-(4-nitrophenyl)-1-phenyl-1H-pyrazolo[4,3-d]thiazol-5-yl)amino)methyl)phosphonate]
combination effect (P. mirabilis KA320 [14]): S (FICI ≤ 0.5 (synergism))
Fractional inhibitory concentration index (ΣFICI) (P. mirabilis KA320 [14]; combination with fosfomycin): 0.5
Average diameter of inhibition zone (ZI) (C. albicans KA205 [1]; [23]): 22 ± 0.76 mm
MIC (E. coli KA780 [2]): 0.06 µg/mL (≈ 0.0888 µM)
MBC (E. coli KA780 [2]): 0.5 µg/mL (≈ 0.74 µM)
Average diameter of inhibition zone (ZI) (E. faecalis KA247 [3]; [23]): 24 ± 0.20 mm
Average diameter of inhibition zone (ZI) (P. mirabilis KA320 [4]; [23]): 23 ± 0.44 mm
effect on outer membrane (SEM image) [15]: perturbation in the membrane and distinct ruptures of the OM integrity
MIC (C. albicans KA205 [5]): 0.125 µg/mL (≈ 0.185 µM)
MFC (C. albicans KA205 [5]): 0.5 µg/mL (≈ 0.74 µM)
IC50 (E. coli MurA enzyme; IC50, preincubation 0 min): 41 µM
IC50 (E. coli MurA enzyme; IC50, preincubation 10 min): 3.8 µM
remaining activity at 100 µM (E. coli MurA enzyme; read-out: RA (residual activity), at 100 μM, preincubation 10 min): 0%
physical changes (odor, color, clarity, solubility, and form) after irradiation [16]: no changes occurred
stability of the chemical structure after irradiation ([16]; UV-VIS spectrophotometer): confirmed the stability of the chemical structure
MIC (C. tropicalis KA205 [6]): 0.125 µg/mL (≈ 0.185 µM)
MFC (C. tropicalis KA205 [6]): 1 µg/mL (≈ 1.48 µM)
MIC (P. mirabilis KA320 [7]): 0.125 µg/mL (≈ 0.185 µM)
MBC (P. mirabilis KA320 [7]): 0.5 µg/mL (≈ 0.74 µM)
Average diameter of inhibition zone (ZI) (E. coli KA780 [8]; [23]): 25 ± 0.28 mm
combination effect (E. faecalis KA247 [17]): S (FICI ≤ 0.5 (synergism))
Fractional inhibitory concentration index (ΣFICI) (E. faecalis KA247 [17]; combination with fosfomycin): 0.5
MIC (E. faecalis KA247 [9]): 0.125 µg/mL (≈ 0.185 µM)
microbial reduction relative to the initial inoculum (MDR microbial isolates): ≥ 3 log10
MIC (S. aureus KA112 [10]): 0.06 µg/mL (≈ 0.0888 µM)
MBC (S. aureus KA112 [10]): 0.5 µg/mL (≈ 0.74 µM)
IC50 [18]: > 100 µM
time of maximum killing rate (bacterial isolates): 6 h
combination effect (C. tropicalis KA205 [19]): S (FICI ≤ 0.5 (synergism))
Fractional inhibitory concentration index (ΣFICI) (C. tropicalis KA205 [19]; combination with fluconazole): 0.5
Average diameter of inhibition zone (ZI) (C. tropicalis KA205 [11]; [23]): 22 ± 0.43 mm
combination effect (S. aureus KA112 [20]): S (FICI ≤ 0.5 (synergism))
Fractional inhibitory concentration index (ΣFICI) (S. aureus KA112 [20]; combination with fosfomycin): 0.25
combination effect (E. coli KA780 [21]): S (FICI ≤ 0.5 (synergism))
Fractional inhibitory concentration index (ΣFICI) (E. coli KA780 [21]; combination with fosfomycin): 0.25
time of maximum killing rate / maximum reduction in cell counts (fungal isolates [22]): 16 h
Average diameter of inhibition zone (ZI) (S. aureus KA112 [13]; [23]): 24 ± 0.51 mm

CCOP(=O)(OCC)C(Nc1nc2c(-c3ccc([N+](=O)[O-])cc3)nn(-c3ccccc3)c2s1)c1ccc(N(C)C)cc1 (centres unmarked) [Compound 4, Diethyl((4-(dimethylamino)phenyl)((3-(4-nitrophenyl)-1-phenyl-1H-pyrazolo[4,3-d]thiazol-5-yl)amino)methyl)phosphonate]
zone of inhibition at 10 µM (C. albicans KA205 [1]): 16 ± 0.67 mm
MIC (E. coli KA780 [2]): 8 µg/mL (≈ 13.2 µM)
MBC (E. coli KA780 [2]): 1 µg/mL (≈ 1.65 µM)
zone of inhibition at 10 µM (E. faecalis KA247 [3]): 16 ± 0.8 mm
zone of inhibition at 10 µM (P. mirabilis KA320 [4]): 16 ± 0.34 mm
MIC (C. albicans KA205 [5]): 2 µg/mL (≈ 3.3 µM)
MFC (C. albicans KA205 [5]): 0.5 µg/mL (≈ 0.824 µM)
MIC (C. tropicalis KA205 [6]): 2 µg/mL (≈ 3.3 µM)
MFC (C. tropicalis KA205 [6]): 1 µg/mL (≈ 1.65 µM)
MIC (P. mirabilis KA320 [7]): 16 µg/mL (≈ 26.4 µM)
MBC (P. mirabilis KA320 [7]): 1 µg/mL (≈ 1.65 µM)
zone of inhibition at 10 µM (E. coli KA780 [8]): 17 ± 0.54 mm
MIC (E. faecalis KA247 [9]): 16 µg/mL (≈ 26.4 µM)
MIC (S. aureus KA112 [10]): 8 µg/mL (≈ 13.2 µM)
MBC (S. aureus KA112 [10]): 2 µg/mL (≈ 3.3 µM)
zone of inhibition at 10 µM (C. tropicalis KA205 [11]): 16 ± 0.54 mm
MFC (fungal isolates [12]): 1 to 2 µg/mL (≈ 1.65 to 3.3 µM)
zone of inhibition at 10 µM (S. aureus KA112 [13]): 17 mm

COc1cccc2c1C(=O)c1c(O)c3c(c(O)c1C2=O)C[C@@](O)(C(=O)CO)C[C@@H]3O[C@H]1C[C@H](N)[C@H](O)[C@H](C)O1 [DOX, Doxorubicin, reference compound]
IC50 [18]: 14.7 µM
